Bioassay records (PubChem BioAssay)
A selection: hits, their analogues and other compounds. The true share with any hit is near 0.77%.
S1P3 antag – S1P3 receptor antagonists, primary screen, cell-based. CHO S1P3 NFAT-BLA reporter, FRET fluorescence, antagonist mode. inhibition, % at 4.98 µM. 170,000 tested, 0.27% active;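 active = inhibition above the plate cutoff, the mean inhibition of test wells on that plate plus 3 SD, cut at about 28% in these data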;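 also: cells challenged with S1P at its EC80 of 0.8 µM; blue over green emission ratio from cleaved BLA substrate after 4 h stimulation; 0% = S1P-stimulated wells and 100% = unstimulated DMSO-only wells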
Calb biofilm kill – clotrimazole potentiators killing C. albicans biofilm, primary screen, 4-compound mixtures | C. albicans biofilm persisters + clotrimazole, fluorescence viability; primary screen in compound mixtures of four per well | inhibition, % at 7.6 µM | 120,000 tested, 0.02% active;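 active = inhibition above 30.3% in the primary screen of four-compound pools, then above 30% when the compound was retested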;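 also: compounds exposed to preformed 24 h biofilms for 48 h; 0% = untreated biofilm control and 100% = clotrimazole plus chlorhexidine kill blank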
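System: C. albicans CAF4-2 wild-type biofilms; Medium: RPMI/MOPS medium, pH 7.0; Reagent: Clotrimazole, 50 µg/mL; Times: biofilm formation 24 h, compound exposure 48 h, 37 °C; Detection: 2-h Alamar Blue fluorescence, 535/590 nm excitation/emission; Evaluation: percent inhibition of biofilm viability.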
Pf gametocyte – late stage P. falciparum gametocyte viability inhibitors, primary screen, ATP luminescence, HTS; P. falciparum stage V gametocytes, 24 h; inhibition, % at 10.9 µM; 150,000 tested, 0.065% active; AID 743093, 2013;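 active = inhibition above the mean plus 3 SD of compounds within the control limits, set per campaign, cut at about 38% in these data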;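 also: 0% = DMSO wells and 100% = medium only without gametocytes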
S1P4 agonist – S1P4 receptor agonists, primary screen, cell-based. Sphingosine 1-phosphate receptor 4 (Homo sapiens), O95977. S1P4-expressing cell line, agonist reporter assay. activation, % at 4.98 µM. 220,000 tested, 0.35% active; in the data active = activation above about 11%;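 also: 0% = DMSO vehicle and 100% = reference agonist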
S1P4 antag – S1P4 receptor antagonists, primary screen, cell-based. AID 1510, 2009. Sphingosine 1-phosphate receptor 4 (Homo sapiens), O95977. inhibition, % at 4.98 µM. S1P4-expressing cells, antagonist mode, reporter read-out. 220,000 tested, 0.26% active; in the data active = inhibition above about 29%;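 also: 0% = wells stimulated with agonist and 100% = vehicle wells without agonist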
S1P4 agonist cf – S1P4 receptor agonists, retest, confirmation, cell-based, high throughput | shares compounds with S1P4 agonist | 740 tested, 7% active | activation, % at 4.98 µM | S1P4 agonist cell-based reporter assay; in the data active = activation above about 12%;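 also: 0% = vehicle and 100% = full reference agonist response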
S1P1 ag – S1P1 receptor agonists, human, counter-screen for S1P4 agonist project, cell-based; shares compounds with S1P4 agonist; S1P1 agonist cell-based assay, activation; activation, % at 4.98 µM; 740 tested, 4% active; in the data active = activation above about 21%;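 also: 0% = vehicle wells and 100% = reference agonist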
Target sequence (P21453 whole entry, looked up): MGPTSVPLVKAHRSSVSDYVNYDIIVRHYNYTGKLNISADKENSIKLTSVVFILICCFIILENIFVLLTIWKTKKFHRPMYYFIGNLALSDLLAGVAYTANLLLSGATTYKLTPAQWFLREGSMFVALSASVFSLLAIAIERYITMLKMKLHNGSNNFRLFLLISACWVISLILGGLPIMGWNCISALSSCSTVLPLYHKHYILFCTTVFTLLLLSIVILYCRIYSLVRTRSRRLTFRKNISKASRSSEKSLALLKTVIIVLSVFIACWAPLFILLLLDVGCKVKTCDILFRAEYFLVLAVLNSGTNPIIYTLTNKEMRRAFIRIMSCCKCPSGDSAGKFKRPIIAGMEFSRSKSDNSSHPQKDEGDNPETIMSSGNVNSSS
Numbers without * were called inactive.

How did CCOC(=O)c1nnsc1N do in these assays?
S1P3 antag: -7; Calb biofilm kill: 15; Pf gametocyte: 2; S1P4 agonist: 1; S1P4 antag: 5

Results for COc1cccc(CNC(=S)NC2CCCC2)c1 ?
S1P3 antag: -21; Calb biofilm kill: 3; Pf gametocyte: 21; S1P4 agonist: 1; S1P4 antag: 0

What do the screens show for `COc1ccc(OC)c(NC(=O)Nc2ccc3[nH]ccc3c2)c1`?
Pf gametocyte: 5

How did COc1cc(C#N)c(NC(=S)N2CCOCC2)cc1OC do in these assays?
S1P3 antag: -19; Calb biofilm kill: 13; S1P4 agonist: 24*; S1P4 antag: -3; S1P4 agonist cf: -2; S1P1 ag: -7

Results for CNC(=O)c1[nH]cnc1C(=O)N[C@@H](Cc1ccccc1)C(=O)OCc1ccccc1 ?
S1P3 antag: -35; Calb biofilm kill: 17; S1P4 agonist: 23*; S1P4 antag: -26; S1P4 agonist cf: 56*; S1P1 ag: 38*

What do the screens show for `CCOc1cccc(-c2nc3c(s2)CCc2onc(-c4cccc([N+](=O)[O-])c4)c2-3)c1`?
Pf gametocyte: 4

How did COc1cc2c(cc1OC)/C(=C/c1ccc(Br)cc1)C(=O)OC2 do in these assays?
S1P3 antag: -16; Calb biofilm kill: 21; S1P4 agonist: 149*; S1P4 antag: -4; S1P4 agonist cf: -2; S1P1 ag: -4

Results for Cc1cc(/C=C2\SC(=O)N(C)C2=O)c(C)n1-c1ccc(O)cc1 ?
Pf gametocyte: -3

Results for CCOc1ccc(S(=O)(=O)NCc2ccccc2)cc1C(N)=O ?
S1P3 antag: -15; Calb biofilm kill: 4; Pf gametocyte: -9; S1P4 agonist: 11*; S1P4 antag: 0; S1P4 agonist cf: -2; S1P1 ag: 0

What do the screens show for `CC(C)c1ccc[n+](-c2nc([O-])sc2C=O)c1`?
S1P3 antag: 0; Calb biofilm kill: 22; Pf gametocyte: -2; S1P4 agonist: -1; S1P4 antag: 11

What do the screens show for `CCC(=O)Nc1cccc(NC(=O)c2ccc(C)cc2Cl)c1`?
S1P3 antag: 9; Calb biofilm kill: 17; Pf gametocyte: 10; S1P4 agonist: 1; S1P4 antag: -11

How did C=CCc1c(O)c(CC)cc2c(C)cc(=O)oc12 do in these assays?
S1P3 antag: -2; Calb biofilm kill: 27; Pf gametocyte: 3; S1P4 agonist: 28*; S1P4 antag: -8; S1P4 agonist cf: 6; S1P1 ag: 7

How did O=S(=O)(CCNCc1cccs1)c1ccc(Cl)cc1 do in these assays?
S1P3 antag: -15; Calb biofilm kill: 18; Pf gametocyte: -32; S1P4 agonist: 36*; S1P4 antag: 8; S1P4 agonist cf: -2; S1P1 ag: -2

How did Nc1nc(NCC2CCCO2)nc(Nc2ccc(F)cc2)c1[N+](=O)[O-] (stereo not given) do in these assays?
S1P3 antag: 6; Calb biofilm kill: 18; Pf gametocyte: 8; S1P4 agonist: 25*; S1P4 antag: -10; S1P4 agonist cf: -3; S1P1 ag: -1

Results for CCOc1ccc(/C=N/Nc2nc(C)cs2)c(O)c1 ?
Pf gametocyte: -25

What do the screens show for `C=CCn1c(=N)c(C(=O)NCCCOC)cc2c(=O)n3ccccc3nc21`?
S1P3 antag: -3; S1P4 agonist: 11*; S1P4 antag: -13; S1P4 agonist cf: 8; S1P1 ag: 9

What do the screens show for `Cc1cc(NC(=O)CSc2nnc(-c3ccc(Br)o3)n2Cc2ccccc2)no1`?
S1P4 agonist: 1; S1P4 antag: -9

Results for Cc1ccc(NC(=O)Cn2cnc3ccccc32)cc1C ?
S1P3 antag: -7; Calb biofilm kill: 8; Pf gametocyte: 1; S1P4 agonist: 58*; S1P4 antag: 0; S1P4 agonist cf: -2; S1P1 ag: 3

What do the screens show for `Brc1ccc(-c2ccc(/C=N/Nc3nc4ccccc4[nH]3)o2)cc1`?
S1P3 antag: -3; Calb biofilm kill: 4; Pf gametocyte: -6; S1P4 agonist: 12*; S1P4 antag: 13; S1P4 agonist cf: 8; S1P1 ag: 24*
